Calls of active or inactive are those of the source. No cut-off for these calls is given here.
Key:
[1] = Aqueous solubility of compound at pH 2.4; conditions: buffer
Plasmodium berghei [2] = test: (§1) In vivo antimalarial activity against blood stage Plasmodium berghei transfected with GFP infected in BALB/c mouse assessed as supression of parasitemia at 10 mg/kg, po administered once daily starting from day 3 to 5 post infection and measured at day 6 by Giemsa staining based flow cytometric analysis relative to control; format: functional
Summary of the method: (§2)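 Female BALB/c mice, 4–6 weeks old, five per group, were infected intraperitoneally with 2 × 10^6 P. berghei-GFP-infected red cells. Oral doses of 10 or 50 mg/kg in 0.5% aqueous HEC were given once daily on days 3–5 PI; prodrugs were suspended about 1 min before dosing. Parasitemia was measured by flow cytometry and Giemsa smears. Day-6 percent suppression was calculated versus untreated controls, with Welch-corrected t test.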

Plasmodium berghei [3] = test: as §1, with “50” for “10”; format: functional; summary of the method: as §2
[4] = Toxicity in BALB/c mouse infected with blood stage Plasmodium berghei assessed as weight loss at up to at 50 mg/kg, po administered once daily starting from day 3 to 5 post infection and measured on day 6; format: organism-based; conditions: in vivo
Summary of the method: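 P. berghei-infected BALB/c mice were dosed orally once daily on days 3–5 PI in 0.5% aqueous HEC, at doses up to 50 mg/kg. Body weight of treated animals was monitored for loss.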

[5] = AUC (0 to 24 hrs) in BALB/c mouse at 50 mg/kg, po; format: ADME, organism-based; design: time < 24 hr, route oral, dose 50 mg/kg; conditions: in vivo
Summary of the method: (§3)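 Single oral dose in mice, formulated in 0.5% aqueous HEC; doses of 3, 10 or 50 mg/kg. The parent 4(1H)-quinolone was quantified in plasma over time after dosing, with a lower limit of quantification of 1 nM. PK parameters were derived from the plasma concentration profiles.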

[6] = Clearance in BALB/c mouse at 50 mg/kg, po; format: ADME, organism-based; conditions: in vivo; summary of the method: as §3
Plasmodium berghei [7] = test: In vivo antimalarial activity against Plasmodium berghei at 20 mg/kg, po administered as single dose in presence of ferroquine; format: functional, organism-based
Plasmodium falciparum [8] = test: (§4) Antimalarial activity against chloroquine and pyrimethamine resistant Plasmodium falciparum W2 infected in human erythrocytes assessed as reduction in parasite growth incubated for 48 hrs followed by addition of [3H]-hypoxanthine and measured after 24 hrs by Topcount liquid scintillation counting method; format: functional, organism-based; conditions: W2, Erythrocyte
Plasmodium falciparum [9] = test: as §4, with “chloroquine, pyrimethamine, mefloquine” for “chloroquine”, “atovaquone-” for “pyrimethamine”, “TM90-C2B” for “W2”; format: functional, organism-based; conditions: Erythrocyte
[10] = Solubility of the compound in 0.5% hydroxyethylcellulose
[11] = Cmax in BALB/c mouse at 50 mg/kg, po; format: ADME, organism-based; design: route oral, dose 50 mg/kg; conditions: in vivo; summary of the method: as §3
[12] = Tmax in BALB/c mouse at 50 mg/kg, po; format: ADME, organism-based; conditions: in vivo; summary of the method: as §3
[13] = Volume of distribution in BALB/c mouse at 50 mg/kg, po; format: ADME, organism-based; conditions: in vivo; summary of the method: as §3
[14] = Apparent half life in BALB/c mouse at 50 mg/kg, po; format: ADME, organism-based; conditions: in vivo, read-out: t1/2(app) (converted); summary of the method: as §3

AUC [5] [µmol·min/L]	clearance [6] [mL/min/kg]	Structure (SMILES)	solubility [1] [mM]	Activity (Plasmodium berghei [2]) [%]	Activity (Plasmodium berghei [3]) [%]	Activity [4]	EC50 (Plasmodium falciparum [8]) [nM]	EC50 (Plasmodium falciparum [9]) [nM]	solubility [10] [mM]	further results
222	610	COc1cc2[nH]c(C)c(-c3ccc(C(F)(F)F)cc3)c(=O)c2cc1Cl	< 0.001	11	10	Non-Toxic	–	–	–	–
–	–	c1cc([C@H]2CC[C@]3(CC2)OOC2(O3)C3CC4CC(C3)CC2C4)ccc1OCCN1CCOCC1 (stereo not given in full)	–	–	–	–	–	–	–	Activity (Plasmodium berghei [7]): Active
–	–	COc1cc2nc(C)c(-c3ccccc3C)c(OC(=O)N3CCCC3)c2cc1Cl	–	–	–	–	> 2290	> 3550	–	–
8031	11.6	CNCCOC(=O)OCOc1c(-c2ccc(C(F)(F)F)cc2)c(C)nc2cc(OC)c(Cl)cc12.Cl	–	75	96	–	–	–	> 5.6	Cmax [11]: 12 µM; Tmax [12]: 4 h; Vd [13]: 7.8 L/kg; half-life [14]: 7.7 h
–	–	O=C1C(O)=C([C@H]2CC[C@H](c3ccc(Cl)cc3)CC2)C(=O)c2ccccc21 [ATOVAQUONE]	–	–	–	–	–	18200	–	–
–	–	CN1CCCOC1=O	–	–	–	–	> 8320	–	–	–
–	–	CNCCOC(=O)OCOc1c(-c2ccccc2C)c(C)nc2cc(OC)c(Cl)cc12.Cl	> 0.1	71	46	–	219	107	> 21	–
–	–	CNCCCOC(=O)OCOc1c(-c2ccccc2C)c(C)nc2cc(OC)c(Cl)cc12.Cl	> 0.1	52	72	Non-Toxic	269	170	> 20	–
11664	7.8	CNCCCOC(=O)OCOc1c(-c2ccc(C(F)(F)F)cc2)c(C)nc2cc(OC)c(Cl)cc12.Cl	0.6	82	96	Non-Toxic	–	–	> 5.5	–

From ChEMBL document CHEMBL5032492, “Aminoalkoxycarbonyloxymethyl Ether Prodrugs with a pH-Triggered Release Mechanism: A Case Study Improving the Solubility, Bioavailability, and Efficacy of Antimalarial 4(1H)-Quinolones with Single Dose Cures” (J Med Chem, 2021)
